25 molecules from ChEMBL document CHEMBL1155319, “Discovery of novel selective HER-2 sheddase inhibitors through optimization of P1 moiety” (Bioorg Med Chem Lett, 2009) can be followed below.

Structures are written as SMILES.

By IC50 is commonly meant the concentration at which inhibition is half-maximal. Low values mean inhibition by little substance, high ones a need for much substance. What is called half-life is how long it takes for the measured level to halve. Low readings indicate rapid decline, high ones slow decline. By Papp is commonly meant a coefficient for how fast a substance crosses the barrier.

The target of data set [1] is Matrix metalloproteinase-9 (Homo sapiens, UniProt P14780). Kind of data set: Inhibition of MMP-9.
Data set [2] concerns the target T1, Disintegrin and metalloproteinase domain-containing protein 10 (Homo sapiens, UniProt O14672).
T1 sequence (O14672 whole entry): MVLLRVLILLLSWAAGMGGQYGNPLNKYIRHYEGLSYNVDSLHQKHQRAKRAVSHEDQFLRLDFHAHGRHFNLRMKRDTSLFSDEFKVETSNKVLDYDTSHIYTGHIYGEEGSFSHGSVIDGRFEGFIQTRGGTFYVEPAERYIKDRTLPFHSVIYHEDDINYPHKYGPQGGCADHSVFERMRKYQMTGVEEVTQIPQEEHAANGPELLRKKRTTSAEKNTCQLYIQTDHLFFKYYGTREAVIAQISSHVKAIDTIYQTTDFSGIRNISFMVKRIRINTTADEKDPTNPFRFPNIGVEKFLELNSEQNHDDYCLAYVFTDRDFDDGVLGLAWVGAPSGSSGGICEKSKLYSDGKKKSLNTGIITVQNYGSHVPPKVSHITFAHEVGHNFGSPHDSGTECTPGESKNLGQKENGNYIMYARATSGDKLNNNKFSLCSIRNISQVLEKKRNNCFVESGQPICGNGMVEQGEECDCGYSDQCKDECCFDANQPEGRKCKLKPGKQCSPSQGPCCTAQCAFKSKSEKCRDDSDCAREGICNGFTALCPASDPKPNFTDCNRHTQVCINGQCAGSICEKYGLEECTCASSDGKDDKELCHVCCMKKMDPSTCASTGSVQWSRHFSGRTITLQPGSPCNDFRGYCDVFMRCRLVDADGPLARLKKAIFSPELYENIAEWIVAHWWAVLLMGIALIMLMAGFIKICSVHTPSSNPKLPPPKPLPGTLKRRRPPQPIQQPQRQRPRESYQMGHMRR
Kind of data set: Inhibition of ADAM-10.

Data set [3] concerns the target 72 kDa type IV collagenase (Homo sapiens, UniProt P08253). Kind of data set: Inhibition of MMP-2.
The target of a further data set is Stromelysin-1 (Homo sapiens, UniProt P08254). Kind of data set: Inhibition of MMP-3.
The next data set concerns the target T2, Interstitial collagenase (Homo sapiens, UniProt P03956).
T2 sequence (P03956 whole entry): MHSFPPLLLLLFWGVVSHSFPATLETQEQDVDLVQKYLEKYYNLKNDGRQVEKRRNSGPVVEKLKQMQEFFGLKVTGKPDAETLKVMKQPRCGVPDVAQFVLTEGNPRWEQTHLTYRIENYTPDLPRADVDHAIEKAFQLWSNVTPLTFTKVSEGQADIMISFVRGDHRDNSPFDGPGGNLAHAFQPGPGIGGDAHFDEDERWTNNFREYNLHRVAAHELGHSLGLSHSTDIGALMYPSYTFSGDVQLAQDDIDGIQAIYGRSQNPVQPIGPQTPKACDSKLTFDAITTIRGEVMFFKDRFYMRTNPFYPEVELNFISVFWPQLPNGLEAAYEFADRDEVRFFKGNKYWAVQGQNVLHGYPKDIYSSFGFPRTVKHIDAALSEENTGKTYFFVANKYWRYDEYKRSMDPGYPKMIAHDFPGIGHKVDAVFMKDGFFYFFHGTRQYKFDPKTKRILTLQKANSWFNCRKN
Put plainly: Inhibition of MMP-1.

Another data set deals with Mus musculus. Kind of data set: AUC in mouse at 5 mg/kg, po. Type of data set: ADME, organism-based, Plasma. Details: dose 5 mg/kg, route oral. The note with it: in vivo. A digest of the protocol:
(§1)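 Oral dose of 5 mg/kg, given as a suspension.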

A short description of data set [4]: Half life in mouse at 5 mg/kg, po. Details: dose 5 mg/kg, route oral. The note with it: in vivo. The data set is classed as ADME, organism-based. A digest of the protocol:
as §1

The nature of data set [5]: Clearance in human microsome. Type of data set: ADME. Conditions: microsomes. A digest of the protocol:
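Clearance projected from incubation with human microsomes and expressed in L/h/kg.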

Data set [6] in a line: Permeability across human Caco-2 cells. The data set is classed as ADME, cell-based.

Stromelysin-1, sequence (P08254 whole entry): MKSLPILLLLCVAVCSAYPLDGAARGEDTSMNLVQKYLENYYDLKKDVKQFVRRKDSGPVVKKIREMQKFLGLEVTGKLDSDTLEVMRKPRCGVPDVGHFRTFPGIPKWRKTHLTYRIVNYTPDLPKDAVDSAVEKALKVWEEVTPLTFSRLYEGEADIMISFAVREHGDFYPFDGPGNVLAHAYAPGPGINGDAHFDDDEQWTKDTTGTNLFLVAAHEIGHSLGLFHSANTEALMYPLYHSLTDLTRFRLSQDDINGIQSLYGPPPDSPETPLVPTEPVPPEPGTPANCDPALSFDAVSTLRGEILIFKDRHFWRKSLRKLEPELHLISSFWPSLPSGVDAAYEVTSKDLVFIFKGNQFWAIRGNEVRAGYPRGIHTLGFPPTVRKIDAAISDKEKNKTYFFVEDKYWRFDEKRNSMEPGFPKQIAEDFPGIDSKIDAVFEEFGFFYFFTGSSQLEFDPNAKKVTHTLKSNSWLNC
Matrix metalloproteinase-9, sequence (P14780 whole entry, the tested form may be a part): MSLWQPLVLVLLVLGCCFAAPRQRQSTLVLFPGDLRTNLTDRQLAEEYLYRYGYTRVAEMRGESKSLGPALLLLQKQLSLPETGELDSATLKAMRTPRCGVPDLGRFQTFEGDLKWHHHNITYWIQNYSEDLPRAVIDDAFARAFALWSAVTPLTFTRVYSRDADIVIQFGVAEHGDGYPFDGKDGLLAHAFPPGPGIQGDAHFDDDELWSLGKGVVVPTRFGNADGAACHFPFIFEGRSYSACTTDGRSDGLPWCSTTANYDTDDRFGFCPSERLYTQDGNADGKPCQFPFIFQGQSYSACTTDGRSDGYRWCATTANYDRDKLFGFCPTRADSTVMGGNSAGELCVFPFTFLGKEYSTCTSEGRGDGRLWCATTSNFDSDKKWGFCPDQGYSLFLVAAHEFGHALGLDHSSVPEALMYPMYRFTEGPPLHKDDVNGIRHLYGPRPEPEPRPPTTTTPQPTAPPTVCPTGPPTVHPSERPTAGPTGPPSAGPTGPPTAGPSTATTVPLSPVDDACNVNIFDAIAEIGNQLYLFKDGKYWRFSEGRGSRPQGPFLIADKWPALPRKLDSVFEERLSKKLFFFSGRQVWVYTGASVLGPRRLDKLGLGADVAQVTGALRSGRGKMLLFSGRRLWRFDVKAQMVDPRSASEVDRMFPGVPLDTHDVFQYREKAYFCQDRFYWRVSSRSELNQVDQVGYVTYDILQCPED
72 kDa type IV collagenase, sequence (P08253 whole entry): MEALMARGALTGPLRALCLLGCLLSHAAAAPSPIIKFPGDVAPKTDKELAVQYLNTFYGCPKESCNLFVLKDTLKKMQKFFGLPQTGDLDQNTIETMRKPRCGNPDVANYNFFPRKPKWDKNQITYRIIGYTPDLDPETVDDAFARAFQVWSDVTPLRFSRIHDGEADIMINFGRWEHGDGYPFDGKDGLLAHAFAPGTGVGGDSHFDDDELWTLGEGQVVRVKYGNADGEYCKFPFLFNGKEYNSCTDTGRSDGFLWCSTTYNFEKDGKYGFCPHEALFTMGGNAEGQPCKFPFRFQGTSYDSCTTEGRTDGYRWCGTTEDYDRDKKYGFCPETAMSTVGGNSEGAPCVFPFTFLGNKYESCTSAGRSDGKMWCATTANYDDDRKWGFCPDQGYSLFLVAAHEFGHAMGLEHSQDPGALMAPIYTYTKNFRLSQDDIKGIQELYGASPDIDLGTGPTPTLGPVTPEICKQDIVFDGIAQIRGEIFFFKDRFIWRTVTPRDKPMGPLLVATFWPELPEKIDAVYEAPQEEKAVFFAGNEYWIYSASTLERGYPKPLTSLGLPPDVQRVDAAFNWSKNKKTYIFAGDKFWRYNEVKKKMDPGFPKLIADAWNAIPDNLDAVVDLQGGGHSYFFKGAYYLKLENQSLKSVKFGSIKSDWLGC

`O=C(NO)[C@H]1C[C@H](OC(=O)N2CCCC2)CN[C@@H]1C(=O)N1CCN(c2ccccc2)CC1`: the IC50 in [1] is more than 5000 nM; in data set [2], 11 nM; in data set [3], 235 nM; against Stromelysin-1, more than 5000 nM; against Interstitial collagenase it was more than 5000 nM.

For the molecule `O=C(NO)[C@H]1CC(OC(=O)N2CCCC2)CN[C@@H]1C(=O)N1CC[C@H](c2ccccc2)C1` (some centres undefined), the 50% inhibitory concentration (IC50) in data set [1] is more than 5000 nM; in [2], 83 nM; in data set [3], more than 2000 nM; against Stromelysin-1 it was more than 5000 nM; at Interstitial collagenase, more than 5000 nM.

Take `O=C(NO)[C@H]1CC(OC(=O)N2CCCC2)CN[C@@H]1C(=O)N1Cc2ccccc2C1` (some centres undefined): the IC50 is more than 5000 nM in data set [1]; 186 nM in data set [2]; more than 2000 nM in data set [3]; more than 5000 nM against Stromelysin-1; 2500 nM against Interstitial collagenase.

On to `CC(C)OC(=O)N(C)C1CN[C@H](C(=O)N2CC=C(c3ccccc3)CC2)[C@@H](C(=O)NO)C1` (some centres undefined), for which the IC50 in data set [2] was 11 nM; in data set [3], less than 5 nM.

For `CN1C[C@@H](OC(=O)N2CCCCCC2)C[C@H](C(=O)NO)[C@H]1C(=O)N1CCN(c2ccccc2)CC1`, the IC50 is more than 5000 nM in [1]; 35 nM in [2]; 843 nM in [3]; more than 5000 nM against Stromelysin-1; more than 5000 nM against Interstitial collagenase.

As to `O=C(NO)[C@H]1CC(CC(=O)N2CCCC2)CN[C@@H]1C(=O)N1CC[C@H](c2ccccc2)C1` (some centres undefined), the IC50 in [2] turned out to be 14 nM; in data set [3], 365 nM.

Take `O=C(NO)[C@H]1CC(CC(=O)N2CCCC2)CN[C@@H]1C(=O)N1CC=C(c2ccccc2)CC1` (some centres undefined): the IC50 is 17 nM in data set [2] and less than 5 nM in [3].

As for `CN1C[C@@H](OC(=O)N2CCC(F)(F)C2)C[C@H](C(=O)NO)[C@H]1C(=O)N1CCN(c2ccccc2)CC1`, the half-maximal inhibitory concentration (IC50) is 125 nM in data set [2] and more than 2000 nM in data set [3].

`CN1C[C@@H](OC(=O)N2CCCCCCC2)C[C@H](C(=O)NO)[C@H]1C(=O)N1CCN(c2ccccc2)CC1`: the IC50 in [1] is more than 5000 nM; in [2], 26 nM; in data set [3], 1470 nM; against Stromelysin-1 it was more than 5000 nM; against Interstitial collagenase, more than 5000 nM. In addition, the AUC with Mus musculus worked out at 323 nM/L.hr. In data set [4], the half-life is 52.8 min.

For `CC(C)C(=O)N(C)C1CN[C@H](C(=O)N2CC[C@H](c3ccccc3)C2)[C@@H](C(=O)NO)C1` (some centres undefined), the IC50 in [2] worked out at 138 nM; in data set [3] it was 502 nM.

Take `CN1C[C@@H](OC(=O)N2CCC2)C[C@H](C(=O)NO)[C@H]1C(=O)N1CCN(c2ccccc2)CC1`: the IC50 is more than 5000 nM in data set [1]; 20 nM in data set [2]; 432 nM in data set [3]; more than 5000 nM on Stromelysin-1; more than 5000 nM on Interstitial collagenase.

In the case of `CN(C(=O)c1ccccc1)C1CN[C@H](C(=O)N2CC[C@H](c3ccccc3)C2)[C@@H](C(=O)NO)C1` (some centres undefined), the IC50 in data set [2] is 84 nM; in data set [3], 210 nM.

Take `CN(C(=O)c1ccccc1)C1CN[C@H](C(=O)N2CC=C(c3ccccc3)CC2)[C@@H](C(=O)NO)C1` (some centres undefined): the half-inhibitory concentration (IC50) in data set [2] and in [3] was 12 nM throughout.

As to `COC(=O)N1C[C@@H](OC(=O)N2CCCC2)C[C@H](C(=O)NO)[C@H]1C(=O)N1CCN(c2ccccc2)CC1`, the IC50 is more than 5000 nM in data set [1]; 20 nM in [2]; 613 nM in [3]; more than 5000 nM at Stromelysin-1; more than 5000 nM on Interstitial collagenase.

With `CN1C[C@@H](OC(=O)N2CCCCC2)C[C@H](C(=O)NO)[C@H]1C(=O)N1CCN(c2ccccc2)CC1`, the CL in data set [5] worked out at 9.67 mL/min/kg. Moreover, the IC50 in [1] was more than 5000 nM; in [2], 9.6 nM; in data set [3] it was 344 nM; against Stromelysin-1, more than 5000 nM; at Interstitial collagenase it was more than 5000 nM. The molecule further returned a Papp in data set [6] of 0.9 ×10⁻⁶ cm/s.

As to `CN1C[C@@H](OC(=O)N2CCCC2)C[C@H](C(=O)NO)[C@H]1C(=O)N1CCN(c2ccccc2)CC1`, the IC50 in data set [1] is more than 5000 nM; in data set [2], 18 nM; in [3], 471 nM; against Stromelysin-1 it was more than 5000 nM; at Interstitial collagenase it was more than 5000 nM.

On to `CN(C)C(=O)O[C@H]1C[C@H](C(=O)NO)[C@@H](C(=O)N2CCN(c3ccccc3)CC2)N(C)C1`, for which the IC50 in data set [1] is more than 5000 nM; in data set [2], 58 nM; in data set [3], 730 nM; on Stromelysin-1, more than 5000 nM; at Interstitial collagenase, more than 5000 nM.

Consider `O=C(NO)[C@H]1C[C@H](OC(=O)N2CCCC2)CN[C@@H]1C(=O)N1CC=C(c2ccccc2)C1`, for which the IC50 in [1] was more than 5000 nM; in data set [2], 60 nM; at Stromelysin-1 it was more than 5000 nM; at Interstitial collagenase, more than 5000 nM.

As to `NCCCCNC(=O)CC1CN[C@H](C(=O)N2CCC(c3ccccc3)C2)[C@@H](C(=O)NO)C1` (some centres undefined), the IC50 in [2] worked out at 161 nM; in [3], 1660 nM.

With `O=C(NO)[C@H]1C[C@H](OC(=O)N2CCCC2)CN[C@@H]1C(=O)N1CCC(c2ccccc2)CC1`, the IC50 in [1] is more than 5000 nM; in data set [2] it was 99 nM; in data set [3], more than 2000 nM; on Stromelysin-1, more than 5000 nM; on Interstitial collagenase, more than 5000 nM.

Regarding `O=C(NO)[C@H]1C[C@@H](OC(=O)N2CCCC2)CN[C@@H]1C(=O)N1CC=C(c2ccccc2)CC1`, the IC50 was 78 nM in [2] and less than 5 nM in data set [3].

On to `O=C(NO)[C@H]1CC(OC(=O)N2CCCC2)CN[C@@H]1C(=O)N1CC=C(c2ccccc2)CC1` (some centres undefined), for which the IC50 in data set [1] is 498 nM; in data set [2], 9 nM; in [3], 102 nM; on Stromelysin-1 it was more than 5000 nM; against Interstitial collagenase, more than 5000 nM.

`O=C(NO)[C@H]1CC2(CC2)CN[C@@H]1C(=O)N1CC=C(c2ccccc2)CC1` had an IC50 in data set [3] of less than 5 nM.

For the molecule `CN1C[C@@H](OC(=O)N2CC=CC2)C[C@H](C(=O)NO)[C@H]1C(=O)N1CCN(c2ccccc2)CC1`, the IC50 in data set [1] is more than 5000 nM; in data set [2], 30 nM; in data set [3] it was 581 nM; against Stromelysin-1, more than 5000 nM; on Interstitial collagenase, more than 5000 nM.

Regarding `CC(C)C(=O)N(C)C1CN[C@H](C(=O)N2CC=C(c3ccccc3)CC2)[C@@H](C(=O)NO)C1` (some centres undefined), the IC50 in data set [2] was 23 nM; in data set [3] it was 11 nM.
